Tb hexokinase: blocks Trypanosoma brucei hexokinase 1 activity | inhibition, % at 10 µM | recombinant TbHK1, G6PDH-coupled NADH A340 | 220,000 compounds, 0.11% hits;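 active = inhibition of 50% or more in the single-dose primary screen; inactive = inhibition below 50%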
HKDC1 inh: inhibitors of human hexokinase HKDC1; Q2TB90; recombinant HKDC1, G6PDH/diaphorase resazurin coupled fluorescence; inhibition, % at 20 µM; 340,000 compounds, 0.16% hits; AID 493160;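 active = inhibition above about 35% when tested at 20 µM, limit read from the data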
Target sequence (Q2TB90 whole entry, looked up): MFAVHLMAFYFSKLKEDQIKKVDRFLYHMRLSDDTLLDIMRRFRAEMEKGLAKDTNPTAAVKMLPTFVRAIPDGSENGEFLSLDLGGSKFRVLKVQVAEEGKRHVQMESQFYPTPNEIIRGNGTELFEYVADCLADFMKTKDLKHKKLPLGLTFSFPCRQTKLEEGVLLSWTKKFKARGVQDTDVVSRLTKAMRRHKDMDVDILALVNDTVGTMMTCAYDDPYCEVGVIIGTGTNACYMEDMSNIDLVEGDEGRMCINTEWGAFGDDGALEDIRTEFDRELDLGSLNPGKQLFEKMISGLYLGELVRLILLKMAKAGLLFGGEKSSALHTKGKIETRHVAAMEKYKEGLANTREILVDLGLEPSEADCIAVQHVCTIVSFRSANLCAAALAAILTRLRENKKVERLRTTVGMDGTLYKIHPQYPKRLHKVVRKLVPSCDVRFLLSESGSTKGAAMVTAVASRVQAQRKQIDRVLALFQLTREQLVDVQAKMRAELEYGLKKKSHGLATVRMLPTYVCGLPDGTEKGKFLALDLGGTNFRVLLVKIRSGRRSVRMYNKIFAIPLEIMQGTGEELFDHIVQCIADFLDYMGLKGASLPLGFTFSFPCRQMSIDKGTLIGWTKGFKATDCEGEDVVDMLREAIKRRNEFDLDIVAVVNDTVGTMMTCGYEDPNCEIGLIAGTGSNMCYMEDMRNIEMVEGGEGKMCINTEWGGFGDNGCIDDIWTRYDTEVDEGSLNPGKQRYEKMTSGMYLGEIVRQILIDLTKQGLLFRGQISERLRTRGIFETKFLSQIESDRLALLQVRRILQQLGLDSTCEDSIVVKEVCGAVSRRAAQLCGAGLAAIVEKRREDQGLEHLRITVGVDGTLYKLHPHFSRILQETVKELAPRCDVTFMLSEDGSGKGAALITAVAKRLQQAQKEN
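Test system: recombinant HKDC1 (HK5) hexokinase enzyme, produced in-house; Amount: enzyme 5 µg/mL final; Buffer or medium: Tris pH 8.0 buffer with MgCl2, Tween-20, BSA, BME; Reagent: glucose and ATP substrates; Doses: 20 µM test compound, 1% DMSO; Incubation: 90 min reaction incubation at room temperature, dark; Detection: resorufin fluorescence at 613 nm.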
HSF1 inhib: HSF1 inhibition; 300,000 compounds, 0.77% hits; NIH3T3-HGL HSE-luciferase, MG132-induced, luminescence 8 h; active compounds read low; activity change, negative = inhibition, % at 7.5 µM (by protocol);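 active = more than half of replicate wells show activity change below -50%, luminescence cut by over half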;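 note: luciferase reports HSF-1 transcriptional activity via heat shock element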
Hsp70 act: transcriptional activators of Hsp70; HeLa Hsp70 promoter luciferase reporter, luminescence; scaled: vehicle 0, proteasome-inhibitor control 100%; activation, % at 10 µM; 200,000 compounds, 0.04% hits; AID 1203;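 active = activation above the mean across all tested compounds plus 3 SD, cutoff set per campaign, cut at about 5.5% in these data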
HSP90 inh: inhibitors of HSP90 luciferase refolding in rabbit reticulocyte lysate. AID 1789. 290,000 compounds, 0.91% hits. luciferase refolding luminescence, 3 h. inhibition, % at 5.6 µM;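 active = inhibition above the screen-wide mean plus 3 SD, computed separately per campaign, cut at about 16% in these data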;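 note: inhibitors lower the luminescence because luciferase stays unfolded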
HSF-1 act: increases HSF-1 driven luciferase reporter signal; NIH3T3-HGL HSF-1 luciferase reporter, MG132, 8 h; 100% = twice DMSO control signal; activation, % at 9 µM; 300,000 compounds, 1.7% hits; AID 504408;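 active = mean replicate activation of at least 50% with a set share of replicates each reaching 50%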
A number is an active result; n = inactive; x = no result given. The list is not random: actives were taken first. Their share in the collection is about 3.1%.

SMILES	Tb hexokinase	HKDC1 inh	HSF1 inhib	Hsp70 act	HSP90 inh	HSF-1 act
O=c1/c(=C/c2ccc(O)c([N+](=O)[O-])c2)sc2nc3ccccc3n12	78.1	n	x	n	n	x
COC(=O)c1c(NC(=O)c2ccc(C)o2)sc2c1CCCCC2	n	n	n	n	n	60
CC1CN(C(=S)NC(=O)C2CCCCC2)CC(C)O1 (configuration not stated)	n	n	n	n	n	52
COc1ccccc1C(=O)OCC(=O)c1cccc([N+](=O)[O-])c1	n	n	-76	n	n	n
COCCn1c(N)c(N(Cc2ccccc2)C(=O)c2ccc(-c3ccc(Cl)cc3)o2)c(=O)[nH]c1=O	x	n	n	x	x	n
Cc1ccsc1C(=O)Nc1ccc2c(c1)OCCO2	n	n	n	n	n	50.9
Cc1ccc(NC(=O)c2ccccc2O)cc1	n	n	n	n	n	82
CCOC(=O)c1c2c3c(cccc3[nH]c1=O)C(=O)c1ccccc1-2	n	n	n	n	n	n
C=CCc1cccc(/C=C/c2cc(=O)c3ccccc3[nH]2)c1O	n	n	n	n	n	55
CCCNc1nc(C)nc2c1cnn2CCc1ccccc1	n	n	n	n	n	n
CCC(N=c1cc(-c2ccc(OC)cc2)oc2ccc(C)cc12)C(=O)O (configuration not stated)	n	n	n	n	n	59
Clc1ccc2nc(CSc3nc4ccccc4o3)cn2c1	n	n	n	n	n	100
COc1ccc(NC(=O)CN2CCCCCC2)cc1OC	x	n	n	x	n	n
CC(C)(c1ccccc1)c1ccc(OCCCN2CCNCC2)cc1	n	n	n	n	n	56
CC1CC(C)CN(C(=O)/C=C/c2ccc([N+](=O)[O-])s2)C1 (configuration not stated)	n	n	n	n	n	75
OCc1cc(Br)ccc1OCc1nc2ccccc2s1	x	n	n	x	n	71.2
Cc1ccc(NC(=O)CNC(=O)c2ccco2)cc1	x	n	n	x	n	n
CC1CN(C(=O)/C=C/c2ccc([N+](=O)[O-])s2)CC(C)O1 (configuration not stated)	n	n	x	n	n	x
O=C(Nc1ccc2c(c1)OCCO2)N1CCN(c2ccc(F)cc2)CC1	n	n	-58.2	n	n	n
O=C(COc1ccc(Br)cc1CO)Nc1ccccc1	n	n	n	n	n	n
COC(=O)c1ccc(CCc2cc(O)ccc2O)cc1	x	n	x	x	x	x
CCOC(=O)c1csc(NC(=O)c2ccccc2)n1	n	n	n	n	n	n
CC1(C)COC(c2cc3c(cc2Br)OCO3)OC1	x	n	x	x	x	x
Cc1ccc(-c2nc3ccccc3s2)cc1NC(=S)NC(=O)/C=C/c1ccco1	n	n	n	n	n	65.5
Cc1cc(=O)oc2c(C)c(OC(C)C(=O)NCC(O)c3ccccc3)ccc12 (configuration not stated)	x	n	n	x	n	51
SMILES	Tb hexokinase	HKDC1 inh	HSF1 inhib	Hsp70 act	HSP90 inh	HSF-1 act
CC(C)(C)OC(=O)NN1CC(=O)N2[C@@H](Cc3c([nH]c4ccccc34)C2(C)C)C1=O	x	n	n	x	n	n
CN(CC(=O)Nc1ccc(F)c(F)c1F)C(=O)CCCSc1nc2ccccc2[nH]1	x	n	n	x	x	n
Cc1ccccc1NS(=O)(=O)c1ccc(C(=O)NCCCN2CCCC2=O)cc1	x	n	n	x	x	n
Cc1ccc(NC(=O)Nc2ccc(Cl)c(Cl)c2)nc1	x	n	n	x	n	53
O=C(c1ccc2c(=O)n(Cc3ccc4c(c3)OCO4)c(=S)[nH]c2c1)N1CCCCC1	n	n	n	n	n	n
CC1CCCCC1NC(=O)CSc1nnc(COc2ccc(Cl)cc2)o1 (configuration not stated)	x	n	n	x	n	n
CCOC(=O)COc1ccc2ccccc2c1/C=C/[N+](=O)[O-]	n	n	n	n	n	177
CSCC[C@H](NC(=O)[C@@H]1Cc2ccccc2CN1)C(=O)Nc1ccc2c(c1)OCCO2	x	n	-52	x	n	n
CC(=O)c1ccc(N2CCN(C(=O)c3n[nH]c4ccccc34)CC2)cc1	n	n	n	n	n	56
CCN(CC)c1nc2ccccc2n2cnnc12	n	n	n	n	n	n
CCOC(=O)c1csc(NC(=O)c2ccc(OC)c(OC)c2)n1	n	n	n	n	n	n
CCn1c(=O)n(CC)c2cc(N3CCCC3)c(NC(=O)c3ccc(OC)c(Br)c3)cc21	x	n	-71	x	n	n
O=C1C2C3C=CC(C3)C2C(=O)N1/N=C/c1cn(Cc2ccccc2)c2ccccc12 (configuration not stated)	n	n	n	n	n	n
O=S(=O)(c1cccs1)n1nnc2ccccc21	n	n	n	n	n	n
COc1cc(/C=C/C(=O)c2c(O)ccc3c(C)cc(=O)oc23)ccc1O	n	n	n	n	n	113
Oc1ccc(-c2csc(Nc3ncccn3)n2)cc1	n	n	n	n	n	60
CCOC(=O)Cn1cc(/C=C/[N+](=O)[O-])c2ccccc21	n	n	n	n	n	n
Cc1c(C(=O)Nc2nccs2)oc2ccc(F)cc12	x	n	x	x	x	x
CC(=O)Nc1ccc(OS(=O)(=O)c2ccccc2C)cc1	n	n	-91	n	n	n
CCOc1cc(N2CCOCC2)c(OCC)cc1NC(=O)CN1C(=O)NC(C)(c2ccc(OC)cc2)C1=O (configuration not stated)	x	n	x	x	x	x
O=C(N/N=C/c1ccco1)C1(O)c2ccccc2-c2ccccc21	n	n	n	x	n	56
Cc1ccc(O)c(NC(=O)CSc2n[nH]c(C)c2[N+](=O)[O-])c1	n	n	n	n	n	73
CCc1ccc(C(=O)Nn2c(C)nc3ccccc3c2=O)cc1	x	n	n	x	n	n
CCOc1ccc(C(=O)N(Cc2ccccc2)c2cccc(C)c2)cc1OC	x	n	n	x	n	n
CCC(C)[C@H](NC(=O)[C@@H]1Cc2ccccc2CN1)C(=O)Nc1ccc2c(c1)OCO2 (some centres not stated)	x	n	n	x	n	77
SMILES	Tb hexokinase	HKDC1 inh	HSF1 inhib	Hsp70 act	HSP90 inh	HSF-1 act
CSc1ncccc1C(=O)OCc1ccccc1	n	n	n	n	n	57.7
O=C(Cc1ccccc1[N+](=O)[O-])NCC(O)c1ccc2c(c1)OCO2 (configuration not stated)	x	n	n	x	x	n
CN(C(=O)CN1C(=O)NC(c2ccccc2)(c2ccccc2)C1=O)C1CCS(=O)(=O)C1 (configuration not stated)	x	n	x	x	x	x
Cc1cc(C)c(CN2CCN(C(=O)Cn3cnc4c(OCc5ccccc5)ncnc43)CC2)c(C)c1	x	n	x	x	x	x
O=C(O)CSc1c(-c2ccccc2)[nH]c2ccccc12	n	n	n	n	n	70
O=C(Cc1ccccc1)Nc1ccccc1C(=O)NCC1CCCO1 (configuration not stated)	x	n	n	x	n	n
O=C(NC(=S)Nc1ccc2oc(=O)ccc2c1)c1cc2ccccc2o1	n	n	-84	x	n	n
Cc1c(C(=O)/C=C/c2cccs2)oc2ccc(F)cc12	n	n	n	n	n	106
CCCc1cc(=O)oc2cc(C)cc(OCC(=O)NCCCn3ccnc3)c12	x	n	-76	x	n	n
CC(=O)c1ccc(Oc2ccc(C(C)=O)cc2)cc1	n	n	n	n	n	56

Source: PubChem
